Source: ChEMBL document CHEMBL4382230, “Structure-activity relationships, biological evaluation and structural studies of novel pyrrolonaphthoxazepines as antitumor agents” (Eur J Med Chem, 2019)
In brackets after ≈: the same amount, converted by molar mass. Activity calls are given as the source filed them. The calls are words filed in the database; no cut-off is given here.

What was measured:
[1] = Ratio of IC50 for mouse NIH/3T3 cells harboring MDR G185 to IC50 for mouse NIH/3T3 cells
How it was run: (§1)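 Relative resistance: IC50 in the P-gp overexpressing resistant line divided by IC50 in the parental line. Both IC50s came from the 48 h MTT assay (serial dilutions, absorbance at 595/690 nm, log-dose response curves, three independent assays).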

[2] = Cytotoxicity against human A2780AD cells after 48 hrs by MTT assay; type: functional, cell-based
How it was run: (§2)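 Cells seeded at 12,000 to 17,000 per well depending on line, incubated overnight, then given serial dilutions of ligand for 48 h. MTT at 2.5 mg/mL added for 4 h at 37 °C, formazan solubilized overnight (10% SDS, 45% dimethylformamide, pH 5.5), absorbance read at 595/690 nm. IC50 from log-dose response curves; mean ± SE of three independent assays.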

NIH3T3 [3] = assay: Cytotoxicity against mouse NIH/3T3 cells harboring MDR G185 after 48 hrs by MTT assay; type: functional, cell-based; settings: NIH3T3, 48 h; how it was run: as §2
NIH3T3 [4] = assay: Cytotoxicity against mouse NIH/3T3 cells after 48 hrs by MTT assay; type: cell-based; settings: NIH3T3, 48 h; how it was run: as §2
[5] = Ratio of IC50 for human A2780AD cells to IC50 for human A2780 cells; type: functional; how it was run: as §1
A2780 = assay: Cytotoxicity against human A2780 cells after 48 hrs by MTT assay; type: functional, cell-based; settings: A2780, 48 h; how it was run: as §2
GISTT1 = assay: Cytotoxicity against human GISTT1 cells assessed as reduction in cell viability at 1 uM after 48 hrs by alamar blue assay; type: functional, cell-based
How it was run: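 GIST-T1 seeded at 4000 cells/well, exposed to 1 or 10 μM for 48 h; viability read by AlamarBlue.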

HL-60 [6] = assay: Cytotoxicity against human HL60 cells assessed as reduction in cell viability after 72 hrs by alamar blue assay; type: functional, cell-based; settings: HL-60, 72 h
How it was run: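 HL-60 at 300,000 cells/ml treated in triplicate with compound or vehicle (0.1% v/v DMSO) for 72 h. Cells then incubated in 10% (v/v) AlamarBlue and fluorescence read at excitation 544 nm, emission 590 nm. IC50 is the mean of at least three separate determinations.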

[7] = Solubility of compound in pH 7.4 aqueous solution after 12 hrs by HPLC analysis; type: physicochemical
How it was run: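 Water solubility at pH 7.4 measured by HPLC analysis.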

HL-60 [8] = assay: Cell cycle arrest in human HL60 cells assessed as accumulation of cells at G2/M phase at 10 uM after 24 hrs by propidium iodide staining-based flow cytometric analysis; type: functional
How it was run: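 HL-60 exposed to 10 μM for 24 h, vehicle 0.1% DMSO. Cells plated at 2×10^5 cells/mL, stained in PBS with 0.1% sodium citrate, 0.1% NP40 and propidium iodide for 30 min at room temperature in the dark. DNA content by flow cytometry; G2/M fraction reported.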

NB-4 [9] = assay: Cell cycle arrest in human NB4 cells assessed as accumulation of cells at G1 phase after 24 hrs by propidium iodide staining-based flow cytometric analysis; type: functional
How it was run: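 NB4 cultured at 37 °C, 5% CO2 in RPMI-1640 with 10% heat-inactivated FBS. Treated at 50 and 100 nM, 1 and 10 μM for 24 h. Cells fixed/permeabilized in 70% ethanol overnight at 4 °C, then given RNase and 20 μg/ml PI for 30 min. Doublets excluded, 20,000 events per sample; cell-cycle phase distribution analysed.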

B16-F10 = assay: Cytotoxicity against mouse B16F10 cells assessed as reduction in cell survival at 0.1 to 10 uM after 18 hrs by MTT assay; type: functional, cell-based
How it was run: (§3)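 Seeded at 2,500 cells/well in medium with 10% serum. After adhesion, exposed to 0.1, 1 and 10 μM in medium with 5% serum for 18 h. Medium then replaced with fresh medium containing 1.2 mM MTT for 4 h; formazan dissolved in DMSO, absorbance at 540 nm. Results given as % of basal response.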

B16-F1 = assay: Cytotoxicity against mouse B16-F1 cells assessed as reduction in cell survival at 0.1 to 10 uM after 18 hrs by MTT assay; type: functional, cell-based; how it was run: as §3
PC-9 = assay: Cytotoxicity against human PC9 cells assessed as reduction in cell survival at 0.1 to 10 uM after 18 hrs by MTT assay; type: functional, cell-based; how it was run: as §3
A549 = assay: Cytotoxicity against human A549 cells assessed as reduction in cell survival at 0.1 to 10 uM after 18 hrs by MTT assay; type: functional, cell-based; how it was run: as §3
Tubulin (Homo sapiens) [10] = molecular target: T1, Tubulin (Homo sapiens) (UniProt P68371+Q9H4B7+P0DPH7+P68366+Q13509+Q71U36+P04350+Q3ZCM7+P07437+P68363+Q9BQE3+Q6PEY2+Q13885+Q9BVA1+Q9BUF5); assay: Binding affinity to tubulin (unknown origin) by analytical ultracentrifugation
HCC827 [11] = assay: Cytotoxicity against human HCC827 cells assessed as reduction in cell survival at 0.1 to 10 uM after 18 hrs by MTT assay; type: functional, cell-based; how it was run: as §3
HCC827 [12] = assay: Cytotoxicity against human HCC827 cells assessed as reduction in cell survival at 0.1 to 10 uM after 50 to 60 hrs by MTT assay; type: functional, cell-based
Tubulin (Homo sapiens) [13] = molecular target: T1, Tubulin (Homo sapiens); assay: Inhibition of tubulin (unknown origin) polymerization at 27.5 uM measured over 70 mins by turbidity method; type: protein-complex assay
How it was run: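 Tubulin at 25 µM in GAB buffer (10 mM sodium phosphate, 30% glycerol, 1 mM EGTA, 6 mM MgCl2, 1 mM GTP, pH 6.7) with 27.5 µM compound or DMSO vehicle. Turbidity is read at 355 nm for 70 min at 37 °C. Data are normalized to the initial stable absorbance plateau to correct for compound absorbance.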

[14] = Apparent solubility of compound in sodium phosphate buffer at 15 uM after 20 mins; type: physicochemical
Tubulin (Homo sapiens) [15] = molecular target: T1, Tubulin (Homo sapiens); assay: Displacement of podophyllotoxin from tubulin (unknown origin) by ultracentrifugation method; type: protein-complex assay
NB-4 [16] = assay: Induction of differentiation in human NB4 cells at 500 nM after 24 hrs in presence of ATRA by CD11c staining-based flow cytometric analysis; type: functional, cell-based
How it was run: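 NB4 exposed to 0.5 μM compound together with 1 μM ATRA for 24 h. Cells stained with PE-conjugated CD11c (mouse IgG1-PE control) for 1 h at 4 °C in the dark, washed, resuspended in PBS with propidium iodide (0.25 μg/mL), then analysed by flow cytometry. Biological triplicates, mean ± S.E.M.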

SMILES	Ratio IC50 [1]	IC50 [2] [nM]	IC50 (NIH3T3 [3]) [nM]	IC50 (NIH3T3 [4]) [nM]	Ratio IC50 [5]	IC50 (A2780) [nM]	IC50 (HL-60 [6]) [nM]	Activity (HL-60 [8])	further results
CC[C@]1(O)C[C@@H]2CN(CCc3c([nH]c4ccccc34)[C@@](C(=O)OC)(c3cc4c(cc3OC)N(C)[C@H]3[C@@](O)(C(=O)OC)[C@H](OC(C)=O)[C@]5(CC)C=CCN6CC[C@]43[C@@H]65)C2)C1 [VINBLASTINE]	70.4	44	70.4	1	88	0.5			
CN(C)C(=O)OC1=C(c2cccc3cccnc23)Oc2cc3ccccc3cc2-n2cccc21							300		Activity (GISTT1): Active
O=C1c2cccn2-c2cc3ccccc3cc2OC1c1cccc2cccnc12 (configuration not stated)							1080		
COC(=O)Nc1nc2ccc(C(=O)c3cccs3)cc2[nH]1 [NOCODAZOLE]									solubility at 12 h [7]: < 1000 µg/mL
CC(=O)NC1=C(c2cccc3ccccc23)Oc2cc3ccccc3cc2-n2cccc21								Active	
CC(=O)OC1=C(c2cccc3cccnc23)Oc2cc3ccccc3cc2-n2cccc21	2	79	68	34	1.03	76	263	Active	Activity (NB-4 [9]): Dose-dependent effect; Activity (B16-F10): Active; Activity (B16-F1): Active; Activity (PC-9): Active; Activity (A549): Active; Kb (Tubulin (Homo sapiens) [10]): 115 ×10⁷ /M; Activity (HCC827 [11]): Active; Activity (GISTT1): Active; Activity (HCC827 [12]): inactive; inhibition (Tubulin (Homo sapiens) [13]): Active; solubility at 20 min, 15 µM [14]: 0.36 µM (≈ 0.151 µg/mL); inhibition (Tubulin (Homo sapiens) [15]): Active; Activity (NB-4 [16]): Active
O=C1c2cccn2-c2cc3ccccc3cc2OC1c1cccc2ncccc12 (configuration not stated)							2770		
CCc1ccc2cccc(C3=C(OC(=O)N(CC)CC)c4cccn4-c4cc5ccccc5cc4O3)c2n1								Active	
CC(=O)OC1=C(c2cnc3ccccc3c2)Oc2cc3ccccc3cc2-n2cccc21							6460	Active	Activity (B16-F10): inactive; Activity (B16-F1): inactive; Activity (PC-9): inactive; Activity (A549): inactive; Activity (HCC827 [11]): inactive; Activity (HCC827 [12]): inactive
CCN(CC)C(=O)OC1=C(c2cccc3cccnc23)Oc2cc3ccccc3cc2-n2cccc21							4580		
COc1cc2c(c(OC)c1OC)-c1ccc(OC)c(=O)cc1[C@@H](NC(C)=O)CC2 [COLCHICINE]	44.7	500	1120	25	38.2	13.1			
CC(=O)OC1=C(c2cccc3cnccc23)Oc2cc3ccccc3cc2-n2cccc21	2.33	810	876	375	2.69	301			Kb (Tubulin (Homo sapiens) [10]): 16 ×10⁷ /M; inhibition (Tubulin (Homo sapiens) [13]): Active; solubility at 20 min, 15 µM [14]: 0.22 µM (≈ 0.0921 µg/mL); inhibition (Tubulin (Homo sapiens) [15]): Active
CCN(CC)CCCC(C)NC(=O)OC1=C(c2cccc3cccnc23)Oc2cc3ccccc3cc2-n2cccc21 (configuration not stated)	1.08	1350	2500	2300	0.71	1900		Active	Kb (Tubulin (Homo sapiens) [10]): 114 ×10⁷ /M; inhibition (Tubulin (Homo sapiens) [13]): Active; solubility at 20 min, 15 µM [14]: 2.89 µM (≈ 1.62 µg/mL); inhibition (Tubulin (Homo sapiens) [15]): Active
CC(=O)O[C@H]1C(=O)[C@@]2(C)[C@H]([C@H](OC(=O)c3ccccc3)[C@]3(O)C[C@H](OC(=O)[C@H](O)[C@@H](NC(=O)c4ccccc4)c4ccccc4)C(C)=C1C3(C)C)[C@]1(OC(C)=O)CO[C@@H]1C[C@@H]2O [PACLITAXEL]	195	700	4880	25	212.12	3.3			
CCN(CC)CCCC(C)NC(=O)OC1=C(c2cccc3ccccc23)Oc2cc3ccccc3cc2-n2cccc21 (configuration not stated)								Active	
